Compounds with a hit are over-represented: about 1.8% of the library has one in this group of screens.
PABP FP inh = PABP-poly(A) binding inhibition; actives 1% (n = 290,000); P11940; AID 2014; PABP-poly(A) RNA binding, fluorescence polarization; calls only at 35 µM;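 also: calls also rest on retests at 20 µM and on dose response follow-up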
Target sequence (P11940 whole entry, looked up): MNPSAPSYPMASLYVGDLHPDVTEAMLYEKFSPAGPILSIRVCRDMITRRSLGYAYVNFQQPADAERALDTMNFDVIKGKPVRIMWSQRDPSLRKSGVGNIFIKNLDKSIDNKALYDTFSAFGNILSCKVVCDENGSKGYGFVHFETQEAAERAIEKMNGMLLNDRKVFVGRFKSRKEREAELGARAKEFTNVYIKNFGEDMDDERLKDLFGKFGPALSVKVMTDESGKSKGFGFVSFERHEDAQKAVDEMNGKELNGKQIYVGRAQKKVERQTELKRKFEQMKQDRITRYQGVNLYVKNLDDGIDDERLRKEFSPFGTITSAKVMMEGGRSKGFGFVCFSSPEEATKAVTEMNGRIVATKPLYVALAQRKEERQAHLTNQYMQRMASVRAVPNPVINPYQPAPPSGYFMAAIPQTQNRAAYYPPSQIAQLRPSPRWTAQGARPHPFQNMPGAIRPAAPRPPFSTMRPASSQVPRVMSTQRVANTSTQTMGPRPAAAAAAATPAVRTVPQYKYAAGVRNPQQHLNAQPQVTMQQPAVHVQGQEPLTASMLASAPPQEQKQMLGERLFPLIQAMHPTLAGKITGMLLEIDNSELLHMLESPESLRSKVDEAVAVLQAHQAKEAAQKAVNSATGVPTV
PABP1 MLLE inh = blocks PAM2 peptide binding to the PABP1 MLLE domain; P11940; AID 588489; inhibition, % at 20 µM; actives 0.36% (n = 360,000); GST-MLLE / FITC-PAM2 fluorescence polarization; in the data active = inhibition above about 35%, passing the limit was not always enough;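 also: plate controls were DMSO wells with GST-MLLE for no effect and wells lacking GST-MLLE protein for full effect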
SKN-1 block = C. elegans SKN-1 inhibition. AID 624304. inhibition, % at 21.8 µM. C. elegans VP596 Pgst-4::GFP/RFP ratio, acrylamide-induced, 24 h. actives 0.49% (n = 360,000);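 active = interference check ratio from 0.5 to 1.5 plus GFP to RFP signal ratio inhibition reaching or exceeding a fixed threshold, cut at about 30% in these data, passing the limit was not always enough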
eIF4H FP inh = inhibitors of RNA binding by human eIF4H | eIF4H fluorescence polarization binding assay | inhibition, % at 35 µM | actives 0.94% (n = 290,000) | Q15056;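 also: calls also rest on retests at 20 µM and on dose response follow-up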
MT1-MMP act inh = inhibitors of human MT1-MMP activation; actives 0.061% (n = 360,000); AID 651647; HT1080 RFP-PRO-GFP cells, GFP/RFP ratio fluorescence, overnight; percent of plate control window, DMSO zero; P50281; GFP/RFP ratio change, % at 20 µM;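 active = GFP/RFP ratio change of at least 30% with cell ATP level not reduced by more than half and red fluorescence within 50% of control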
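Read-out: GFP/RFP fluorescence ratio; Test system: RFP-PRO-GFP reporter HT1080 cells; Compound dosing: single-point 20 µM compound, 1% DMSO; Times: overnight compound exposure at 37 °C.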
The depositor's hits bear a star; i = inactive; ? = inconclusive; · = not tested or not shown; + = active, no number. Unless noted, no rule for the calls is given here.

SMILES | PABP FP inh | PABP1 MLLE inh | SKN-1 block | eIF4H FP inh | MT1-MMP act inh
O=C1NC(=S)N(C(=O)c2ccc(F)cc2)/C1=C/c1ccccc1 | + | -130.0 | 18.1 | 71.7* | -295.3
C/C(=N\NC(N)=O)c1ccccc1Cl | + | 1.0 | -0.7 | 105.6* | -1.7
Cc1ccc(S(=O)(=O)C[C@@H]2OC[C@H](Cc3ccccc3)N2S(=O)(=O)c2ccc(C)cc2)cc1 | · | · | 9.1 | · | -3.2
CCCN1C(=O)/C(=C/c2ccc(N3CCCC3)c(C)c2)NC1=S | ? | 191.8 | 45.9* | ? | -279.2
O=C(NC1CC1)c1cc(-c2ccc(Br)cc2)nc2ccccc12 | · | 2.7 | 36.0* | · | -7.3
Cc1cnc(NC(=O)C2(C)CCN2C(=O)C(C)C)s1 (stereo unspecified) | · | 28.4 | 5.5 | · | -6.8
CCOC(=O)C1CCCN(C(=O)c2ccc(CS(=O)(=O)c3ccc(C)cc3)o2)C1 (stereo unspecified) | i | 0.9 | 4.7 | 23.8 | -1.9
CCCCN1/C(=C/c2cccc[n+]2C)Sc2cc(NC(C)=O)ccc21 | + | -142.3 | 1.2 | 0.1 | -7.0
CCOc1ccc(NC(=O)CN(C)C(=O)c2ccc3c(c2)S(=O)(=O)N=C2CCCCCN23)cc1OCC | · | 8.0 | -15.1 | · | -0.1
CCC1OC23CCCCC2C(C#N)(C(=N)O3)C1(C#N)C#N (stereo unspecified) | ? | 67.0 | 54.6 | ? | -10.6
Cc1cnc(CNC(=O)c2csc([C@H]3C[C@H](O)[C@@H](CO)O3)n2)cn1 | · | 3.2 | 6.0 | · | 0.2
O=c1[nH]c2ccccc2nc1/C=C/c1ccccc1 | i | -14.1 | 11.8 | 43.5 | -16.0
COc1ccccc1CNC(=O)C(=O)NCC1CCCO1 (stereo unspecified) | + | -8.6 | 3.6 | + | -1.2
CCOC1=C2CN(S(=O)(=O)c3ccc(C)cc3)[C@H](c3cccc(Cl)c3)C[C@H]2[C@H]2C(=O)N(c3ccccc3)C(=O)[C@H]2C1 | · | -6.8 | 6.5 | · | 0.1
COc1ccccc1CN(Cc1cc2c(C)ccc(C)c2[nH]c1=O)Cc1nnnn1Cc1ccco1 | i | -13.5 | 37.2* | 11.3 | -14.1
O=c1[nH]c2ccccc2nc1/C=C/c1ccc(F)cc1 | + | -69.5 | 6.2 | 86.2 | -24.9
COc1cccc(CN2CCNC(=O)C2CC(=O)NCc2cn3ccccc3n2)c1OC (stereo unspecified) | + | 14.8 | 3.5 | 85.5* | -2.4
CCOCCCNC(=S)N1CCC(NC(=O)c2ccco2)CC1 | + | -23.1 | -4.9 | -8.5 | 1.7
CCN1C(=O)/C(=C2/SC(C)=C(C)N2CC)SC1=S | i | 52.2* | -19.4 | -0.2 | 1.2
Cc1cccc(C(=O)N2CCC(C)(C(=O)NS(=O)(=O)C3CC3)C2)c1C (stereo unspecified) | · | 7.6 | -7.6 | · | 1.5
CCCCN1/C(=C/c2ccc3ccccc3[n+]2CC)Sc2ccccc21 | i | -193.8 | 36.5* | 7.0 | -151.1
CCOC(=O)C1(C)CCN1C(=O)c1ccc(OC)c(OC)c1 (stereo unspecified) | · | -10.8 | -2.8 | · | 0.3
CC1=CC(=O)c2c(O)ccc(O)c2C1=O | + | · | · | 112.1* | ·
COc1ccc(C(CC(=O)N2CCOCC2)c2c(OC)cc(OC)c3c(-c4ccccc4)cc(=O)oc23)cc1 (stereo unspecified) | + | 1.6 | 5.9 | 93.0* | 0.8
Cc1oc2ccc(O)cc2c1C(=O)c1ccc(Cl)cc1 | i | -2.3 | -15.8 | -8.1 | -4.6
SMILES | PABP FP inh | PABP1 MLLE inh | SKN-1 block | eIF4H FP inh | MT1-MMP act inh
O=C(CSc1nc(-c2ccccc2)c(-c2ccccc2)o1)N1CCCCC1 | · | 0.7 | 1.0 | · | -4.9
CN1CCN(c2ccc(CNC(=O)c3ccc(-c4ccc(F)c(F)c4)c4ccoc34)cc2)CC1 | · | 16.6 | -29.1 | · | 7.1
Brc1cccc(-c2nc(-c3ccncc3)no2)c1 | i | 4.8 | 76.7* | 2.1 | -2.7
CC(C)OC(=O)N(C)C[C@H]1OCc2cn(nn2)CCCC(=O)N([C@H](C)CO)C[C@@H]1C | · | 9.7 | -0.5 | · | -1.4
O=C(c1cccc(Br)c1)N1CCCc2ccccc21 | i | 1.9 | -2.1 | 3.5 | 0.2
Cc1cnc(CNC(=O)CC2C(=O)NCCN2Cc2cccc(F)c2F)cn1 (stereo unspecified) | + | 21.4 | 21.7 | 80.9* | -1.5
Cc1ccc(-c2c(C)c(-c3ccc(F)cc3)nc(N)c2C#N)o1 | + | 0.8 | 16.8 | 76.2* | 9.2

Assay outcomes (PubChem)
